Results: ChEMBL document CHEMBL1132311, “Design and synthesis of isoxazoline derivatives as factor Xa inhibitors. 1” (J Med Chem, 1999)

Experiments:
[1] = target: T1, Serine protease 1 (Homo sapiens, UniProt P07477); test: The binding affinity was measured towards human purified trypsin
In short: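 Human purified enzymes, microtiter format; 0.1 M sodium phosphate, 0.2 M NaCl, 0.5% PEG 6000, pH 7.0. Compound at 10 to 0.00316 µM (eight half-log steps). Absorbance at 405 nm read for 30 min; rates vs uninhibited controls give % activity, Ki calculated from substrate concentration and Km. Duplicate runs with the same internal standards.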

[2] = species: Oryctolagus cuniculus; test: The ID50 value was the 50% inhibition of thrombus formation was measured on rabbits; assay type: functional
In short: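 New Zealand rabbits (2-4 kg) under ketamine (50 mg/kg im) plus xylazine (10 mg/kg im). Femoral artery-vein shunt containing silk thread. Compound or saline vehicle given as continuous iv infusion via jugular vein, starting 1 h before shunt flow and continuing throughout (100 min).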

[3] = target: Prothrombin (Homo sapiens, UniProt P00734); test: The binding affinity towards thrombin obtained from human purified enzymes.
[4] = target: Coagulation factor X (Homo sapiens, UniProt P00742); test: Binding affinity to purified human coagulation factor Xa (FXa)
[5] = target: T1, Serine protease 1; test: The binding affinity was measured on trypsin obtained from Human purified enzymes
In short: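 Inhibition constant against human purified trypsin, in 0.1 M sodium phosphate with 0.2 M NaCl and 0.5% PEG 6000, pH 7.0. Eight inhibitor levels were run, 10 down to 0.00316 µM. Absorbance was read at 405 nm for 30 min. Ki was derived from % activity relative to uninhibited rates using Km and substrate concentration. Duplicate runs alongside internal standards.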

Chain of Coagulation factor X (P00742 41-179 limits assumed): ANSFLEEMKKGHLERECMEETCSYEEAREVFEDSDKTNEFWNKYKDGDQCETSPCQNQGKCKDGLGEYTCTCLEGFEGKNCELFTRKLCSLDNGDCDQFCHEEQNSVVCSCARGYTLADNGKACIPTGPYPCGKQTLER
Chain of Coagulation factor X (P00742 235-488 limits assumed): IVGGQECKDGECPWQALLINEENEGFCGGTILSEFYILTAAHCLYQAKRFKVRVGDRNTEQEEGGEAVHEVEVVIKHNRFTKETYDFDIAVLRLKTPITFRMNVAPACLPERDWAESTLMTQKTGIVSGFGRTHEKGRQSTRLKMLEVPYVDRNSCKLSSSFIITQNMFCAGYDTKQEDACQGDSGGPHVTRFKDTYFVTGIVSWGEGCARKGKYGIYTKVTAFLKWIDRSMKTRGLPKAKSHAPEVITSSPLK
T1 sequence (P07477 whole entry): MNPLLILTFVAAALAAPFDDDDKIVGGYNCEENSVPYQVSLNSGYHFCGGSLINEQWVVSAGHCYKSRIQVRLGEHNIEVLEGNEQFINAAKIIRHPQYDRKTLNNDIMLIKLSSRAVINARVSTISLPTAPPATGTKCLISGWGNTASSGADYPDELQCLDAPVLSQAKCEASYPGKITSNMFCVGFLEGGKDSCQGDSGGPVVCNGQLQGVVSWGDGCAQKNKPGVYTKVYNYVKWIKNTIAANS

SMILES	Ki [1]	Ki [3]	Ki [4]	Ki [5]	ID50 [2]
COC(=O)CC1(C(=O)Nc2ccc(-c3ccccc3S(N)(=O)=O)cc2)CC(c2cccc(C(=N)N)c2)=NO1.O=C(O)C(F)(F)F (single isomer, unassigned; (-))	98 nM	2400 nM	–	–	0.2 µM/h/kg
COC(=O)CC1(C(=O)Nc2ccc(-c3ccccc3)cc2)CC(c2cccc(C(=N)N)c2)=NO1 (stereo not given)	470 nM	3500 nM	220 nM	–	–
COC(=O)CC1(C(=O)Nc2ccc(-c3ccccc3SC)cc2)CC(c2cccc(C(=N)N)c2)=NO1 (stereo not given)	260 nM	1200 nM	66 nM	–	–
COC(=O)CC1(C(=O)Nc2ccc(-c3ccccc3S(N)(=O)=O)cn2)CC(c2cccc(C(=N)N)c2)=NO1 (stereo in doubt; 30)	25 nM	–	0.96 nM	–	–
COC(=O)CC1(C(=O)Nc2ccc(-c3ccccc3S(N)(=O)=O)cc2C)CC(c2cccc(C(=N)N)c2)=NO1 (stereo not given)	300 nM	3100 nM	8.8 nM	–	–
COC(=O)CC1(C(=O)Nc2ccc(-c3ccccc3S(N)(=O)=O)cc2F)CC(c2cccc(C(=N)N)c2)=NO1 (stereo not given)	120 nM	3800 nM	4.2 nM	–	–
COC(=O)CC1(C(=O)Nc2ccc(-c3ccccc3C(F)(F)F)cc2)CC(c2cccc(C(=N)N)c2)=NO1 (stereo not given)	230 nM	1400 nM	28 nM	–	–
COC(=O)CC1(C(=O)Nc2ncc(-c3ccccc3S(N)(=O)=O)cn2)CC(c2cccc(C(=N)N)c2)=NO1.O=C(O)C(F)(F)F (racemic)	–	–	–	–	0.4 µM/h/kg
COC(=O)CC1(C(=O)Nc2ccc(-c3ccccc3S(N)(=O)=O)cc2)CC(c2cccc(C(=N)N)c2)=NO1.O=C(O)C(F)(F)F (single isomer, unassigned; (+))	300 nM	> 21000 nM	–	–	2 µM/h/kg
COC(=O)CC1(C(=O)Nc2ccc(-c3cccc(C)c3)cc2)CC(c2cccc(C(=N)N)c2)=NO1 (stereo not given)	–	2100 nM	240 nM	–	–
COC(=O)CC1(C(=O)Nc2ccc(-c3ccccc3S(N)(=O)=O)nc2)CC(c2cccc(C(=N)N)c2)=NO1 (stereo not given)	180 nM	10800 nM	19 nM	–	–
COC(=O)CC1(C(=O)Nc2ccc(-c3ccccc3S(N)(=O)=O)cc2)CC(c2cccc(C(=N)N)c2)=NO1.O=C(O)C(F)(F)F (racemic)	121 nM	–	–	–	0.6 µM/h/kg
COC(=O)CC1(C(=O)Nc2ccc(-c3ccccc3OC)cc2)CC(c2cccc(C(=N)N)c2)=NO1 (stereo not given)	310 nM	2800 nM	62 nM	–	–
COC(=O)CC1(C(=O)Nc2ncc(-c3ccccc3S(N)(=O)=O)cn2)CC(c2cccc(C(=N)N)c2)=NO1 (stereo in doubt; 31)	336 nM	14000 nM	–	–	–
COC(=O)CC1(C(=O)Nc2ccc(-c3cccc(S(N)(=O)=O)c3)cc2)CC(c2cccc(C(=N)N)c2)=NO1 (stereo not given)	340 nM	3100 nM	68 nM	–	–

Now from value to molecule, other results behind:

Ki [1]	Ki [3]	Ki [4]	Ki [5]	SMILES	ID50 [2]
25 nM	–	0.96 nM	–	COC(=O)CC1(C(=O)Nc2ccc(-c3ccccc3S(N)(=O)=O)cn2)CC(c2cccc(C(=N)N)c2)=NO1.O=C(O)C(F)(F)F (racemic)	0.3 µM/h/kg
–	–	40 nM	55 nM	CC(=O)N[C@H](Cc1ccccc1)C(=O)N1CCC[C@@H]1C(=O)NC(CCCN=C(N)N)B(O)O (single isomer, unassigned; (-))	–
570 nM	1200 nM	240 nM	–	COC(=O)CC1(C(=O)Nc2ccc(-c3cccc(C(F)(F)F)c3)cc2)CC(c2cccc(C(=N)N)c2)=NO1 (stereo not given)	–
710 nM	> 21000 nM	12 nM	–	COC(=O)CC1(C(=O)Nc2ncc(-c3ccccc3S(N)(=O)=O)cn2)CC(c2cccc(C(=N)N)c2)=NO1.O=C(O)C(F)(F)F (stereo in doubt; 34(+))	>1.5 µM/h/kg
390 nM	1800 nM	210 nM	–	COC(=O)CC1(C(=O)Nc2ccc(-c3ccccc3C)cc2)CC(c2cccc(C(=N)N)c2)=NO1 (stereo not given)	–
300 nM	2100 nM	53 nM	–	COC(=O)CC1(C(=O)Nc2ccc(-c3ccccc3C(=O)OC)cc2)CC(c2cccc(C(=N)N)c2)=NO1 (stereo not given)	–
390 nM	2700 nM	200 nM	–	COC(=O)CC1(C(=O)Nc2ccc(-c3cccc(OC)c3)cc2)CC(c2cccc(C(=N)N)c2)=NO1 (stereo not given)	–
17 nM	2900 nM	0.83 nM	–	COC(=O)CC1(C(=O)Nc2ccc(-c3ccccc3S(N)(=O)=O)cn2)CC(c2cccc(C(=N)N)c2)=NO1.O=C(O)C(F)(F)F (single isomer, unassigned; (-))	0.26 µM/h/kg
100 nM	600 nM	4.2 nM	–	COC(=O)CC1(C(=O)Nc2ccc(-c3ccccc3S(C)(=O)=O)cc2)CC(c2cccc(C(=N)N)c2)=NO1 (stereo not given)	–
130 nM	18000 nM	7 nM	–	COC(=O)CC1(C(=O)Nc2ccc(-c3ccccc3S(N)(=O)=O)cn2)CC(c2cccc(C(=N)N)c2)=NO1.O=C(O)C(F)(F)F (single isomer, unassigned; (+))	0.6 µM/h/kg
170 nM	8900 nM	2.3 nM	–	COC(=O)CC1(C(=O)Nc2ncc(-c3ccccc3S(N)(=O)=O)cn2)CC(c2cccc(C(=N)N)c2)=NO1.O=C(O)C(F)(F)F (single isomer, unassigned; (-))	0.15 µM/h/kg
